Hits are enriched below; roughly 4.1% of the tested compounds scored in any of these assays.
SMARCA2 activ – SMARCA2 function activation, primary screen | MG213 cells, MMTV-luciferase reporter, dexamethasone, overnight | activation, % at 9.1 µM | 1% of 370,000 active | AID 652017; in the data active = activation above about 7.8%;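 note: 0% = vehicle wells and 100% = reference activator wells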
Efflux pump inh – blocks antifungal efflux pumps in multiplex yeast assay; inhibition, % at 10 µM; 0.44% of 330,000 active; S. cerevisiae Candida pump triplex, Nile Red efflux;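 active = plate passing quality check with inhibition over a set limit, or well fluorescence over plate mean plus 4 SD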;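 note: Nile Red retained in pooled yeast measured as flow cytometry median fluorescence; 0% = buffer negative control and 100% = Enniatin B positive control; higher means more Nile Red kept so more efflux inhibition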
AHR activator – human AHR activation; P35869; AHR-responsive luciferase reporter cells, luminescence; activation, % at 5 µM; 2.5% of 320,000 active; AID 2796; in the data active = activation above about 47%;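 note: 0% = vehicle wells and 100% = reference agonist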
Target sequence (P35869 whole entry, looked up): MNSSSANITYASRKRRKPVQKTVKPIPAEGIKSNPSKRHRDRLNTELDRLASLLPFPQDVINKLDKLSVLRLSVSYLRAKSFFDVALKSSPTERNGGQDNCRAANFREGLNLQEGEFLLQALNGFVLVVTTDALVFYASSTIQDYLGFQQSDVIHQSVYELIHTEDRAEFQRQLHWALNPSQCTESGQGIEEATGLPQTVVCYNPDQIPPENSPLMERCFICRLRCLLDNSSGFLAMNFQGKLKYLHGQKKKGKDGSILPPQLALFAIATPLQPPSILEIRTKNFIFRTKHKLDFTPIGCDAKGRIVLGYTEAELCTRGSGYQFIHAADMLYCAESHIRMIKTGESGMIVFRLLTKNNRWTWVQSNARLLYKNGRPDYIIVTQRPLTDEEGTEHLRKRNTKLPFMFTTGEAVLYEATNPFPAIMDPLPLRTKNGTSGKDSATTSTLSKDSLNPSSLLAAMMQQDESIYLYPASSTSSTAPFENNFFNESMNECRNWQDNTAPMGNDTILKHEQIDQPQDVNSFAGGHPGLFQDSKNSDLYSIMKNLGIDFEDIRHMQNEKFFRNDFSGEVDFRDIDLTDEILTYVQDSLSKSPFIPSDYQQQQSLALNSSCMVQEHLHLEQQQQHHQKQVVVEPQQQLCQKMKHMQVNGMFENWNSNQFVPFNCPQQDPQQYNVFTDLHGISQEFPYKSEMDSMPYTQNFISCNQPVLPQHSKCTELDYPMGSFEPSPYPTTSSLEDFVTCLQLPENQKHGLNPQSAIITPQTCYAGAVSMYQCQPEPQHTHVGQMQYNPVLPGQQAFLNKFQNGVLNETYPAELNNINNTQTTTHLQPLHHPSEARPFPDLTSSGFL
TbMetRS inhib – blocks T. brucei methionyl-tRNA synthetase activity | purified T. brucei MetRS, ATP depletion, Kinase-Glo luminescence | inhibition, % at 11.9 µM | 0.4% of 360,000 active;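 active = inhibition above a per-plate cutoff of the control wells' mean inhibition plus 3 SD, cut at about 5.5% in these data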;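 note: 0% = DMSO wells median and 100% = median of wells with control inhibitor compound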
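Material – parasite MetRS enzyme · Medium – HEPES-MgCl2-KCl buffer plus DTT, spermine, BSA, pyrophosphatase · Reagent – ATP, methionine and E. coli bulk tRNA substrates · Times – 15 min enzyme-compound preincubation, 2 h reaction, 10 min detection, 25 °C · Measured by – luminescence of leftover ATP · Evaluation – percent inhibition relative to median high and low control wells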
H9c2 TAG inh – triacylglycerol accumulation inhibition; H9c2 cells, Nile Red lipid (TAG) fluorescence; cells loaded with 200 µM oleic acid; inhibition, % at 12.5 µM; 0.66% of 230,000 active; AID 651582;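 active = pattern-corrected inhibition of lipid staining of at least 50% with the nuclear-stain viability signal not falling by more than 50%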;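 note: 0% = DMSO wells and 100% = triacsin C control wells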
SMARCA2 conf – SMARCA2 activation, confirmation screen; 30% of 3,500 active; shares compounds with SMARCA2 activ; MG213 cells, MMTV-luciferase with dexamethasone, luminescence, overnight; MG213 cells expressing E1A, Rb sequestered; DMSO wells 0%, reference activator 100%; activation, % at 9.1 µM;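 active = activation above its plate's cutoff, the mean activation of tested wells plus 3 SD, cut at about 7.9% in these data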
VP16 Luc act – counter-screen for SMARCA2 activators: GAL4-VP16 luciferase reporter activation | shares compounds with SMARCA2 activ | HEK293 GAL4-VP16 pG5luc reporter, luciferase luminescence; scaled: DMSO wells 0%, SAHA wells 100% | activation, % at 9.1 µM | 41% of 3,500 active;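 active = activation above the solvent-only control well mean plus 3 SD, averaged across control plates, cut at about 5.2% in these data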
Numbers without * were called inactive; . = not tested or not shown.

SMILES | SMARCA2 activ | Efflux pump inh | AHR activator | TbMetRS inhib | H9c2 TAG inh | SMARCA2 conf | VP16 Luc act
O=[N+]([O-])c1cccc(/C=N/Nc2nccnc2Cl)c1 | 2.5 | 0.2 | 11.8 | -1.3 | . | . | .
Cc1ccccc1CN1CCCCC(NC(=O)c2ccc3ccccc3c2)C1=O (stereo not drawn) | -3.2 | . | . | . | . | . | .
O=C(NCC(O)c1ccc([N+](=O)[O-])cc1)C(c1ccccc1)c1ccccc1 (stereo not drawn) | 0.2 | 0.4 | -1.0 | -0.3 | . | . | .
Nc1nc(-c2ccc(Cl)cc2)cs1 | 9.1* | . | . | . | . | 7.3 | 1.4
Cc1cc(N2CCN(C(=O)Oc3ccc(C(F)(F)F)cc3)CC2)c2ccccc2n1 | -4.9 | . | . | . | . | . | .
CC(C)(C)OC(=O)NCc1ccccc1/C=C/S(=O)(=O)NCc1ccccc1 | -4.2 | . | . | . | . | . | .
Oc1ccc(Cl)cc1CNc1ccc(Br)cn1 | 9.9* | 0.0 | -2.6 | 4.5 | . | 11.1* | 10.2*
CN1C2CCC1CC(NC(=O)c1cccc(C(F)(F)F)c1)C2 (stereo not drawn) | 0.2 | -0.2 | -0.3 | -0.9 | . | . | .
COC(=O)c1c(C)[nH]c(C(=O)CN2C(=O)C3CC=CCC3C2=O)c1C (stereo not drawn) | 9.0* | 0.5 | 5.4 | -0.6 | -8.5 | 5.8 | 5.1
Cc1cc(N2CCNC[C@@H]2C)ccc1N1CCN(Cc2ccccc2)[C@@H](C)C1 | -1.4 | . | . | . | . | . | .
COc1ccc(/C=N/Nc2nc3ccccc3o2)cc1O | -1.1 | -0.1 | 33.3 | -0.8 | 6.0 | . | .
COC(=O)c1cc(NC(=O)c2c(C)noc2C)ccc1N1CCOCC1 | 9.2* | 0.0 | -3.2 | -0.2 | 6.2 | 2.7 | 0.5
O=[N+]([O-])c1cccnc1Oc1ccccc1F | 9.6* | 0.0 | 1.4 | 0.0 | -5.8 | 0.7 | 1.6
COc1ccc(S[C@]2(C(=O)N3CCOCC3)CC(=O)N(C(=O)Nc3ccc(C)c(Cl)c3)[C@@H]2c2ccc(OC)cc2)cc1 | -2.7 | . | . | . | . | . | .
OC(c1ccc(-c2ccccc2)cc1)c1ncc(-c2ccccc2Cl)[nH]1 (stereo not drawn) | -0.2 | . | . | -0.1 | -2.0 | . | .
O=C(NCCCc1ccccc1)c1ccc(Br)o1 | 9.7* | 0.1 | -0.5 | -0.6 | -29.3 | 0.6 | 0.2
COc1ccc(-n2c(C)c(C)c3c(NCCCO)ncnc32)cc1 | 10.7* | 0.1 | . | 0.3 | . | -0.4 | 5.4*
Cc1ccn2cc(CCNS(=O)(=O)c3ccc(F)c(C(F)(F)F)c3)nc2c1 | 0.3 | -0.2 | 1.9 | 0.3 | -7.5 | . | .
COC(=O)c1cc2c(c3c4ccccc4n(S(=O)(=O)c4ccc(OC)cc4)c13)C(=O)N(Cc1ccccc1OC)C2 | -3.5 | . | . | . | . | . | .
CNc1ncnc2c1ncn2[C@@H]1O[C@H](CO)[C@@H](O)[C@H]1O | 8.4* | 0.0 | 60.0* | -0.4 | -14.0 | -0.5 | 0.5
CC1(C)Cc2c(C#N)c(NCCO)nc(-c3ccco3)c2CO1 | 8.6* | 0.0 | 1.2 | 0.2 | 4.6 | -0.4 | 2.1
Cc1ccc(-c2nn(-c3ccc(F)cc3)cc2C(=O)N2CCN(C3CCS(=O)(=O)C3)CC2)cc1 (stereo not drawn) | 9.5* | 0.0 | 4.2 | -0.1 | 19.3 | 4.3 | 1.9
CCc1nnc2n1N=C(c1ccc(-c3cc(Cl)ccc3Cl)o1)CS2 | 8.9* | 0.1 | 16.7 | -0.2 | 10.7 | 1.0 | 1.6
c1ccc(Cc2cnc(N3CCN(Cc4csc5ccccc45)CC3)nc2)cc1 | -5.4 | . | . | . | . | . | .
O=C(CSc1nc2ccccc2[nH]1)N1CCN(C(=O)c2ccco2)CC1 | 0.5 | 0.0 | 12.8 | 0.7 | . | . | .
SMILES | SMARCA2 activ | Efflux pump inh | AHR activator | TbMetRS inhib | H9c2 TAG inh | SMARCA2 conf | VP16 Luc act
CC(=O)N[C@@H]1C[C@@H]2O[C@@H](CO)CC[C@@H]2O[C@@H]1CCc1ccc(C#CC2(O)CCCC2)cc1 | 2.1 | . | . | . | . | . | .
CC(Oc1ccc(Br)cc1)C(=O)O/N=C(\N)c1ccncc1 (stereo not drawn) | 12.4* | -0.1 | 5.9 | 0.5 | -4.8 | -4.4 | -0.1
Cc1ccc(C(=O)Nc2cccc(C(=O)N3CCOCC3)c2)cc1 | 15.6* | 0.2 | 11.3 | -0.1 | . | 8.3* | 2.9
CCOC(=O)c1c(C)[nH]c(C(=O)CN2C(=O)C(=O)N(CC(C)C)C2=O)c1C | -1.4 | 0.1 | 3.5 | -0.7 | 2.2 | . | .
Cc1ccnc(NC(=S)NC(=O)/C=C/c2ccco2)c1 | 8.0* | -0.1 | 26.9 | -0.1 | 4.5 | 11.3* | 8.9*
CC(C)C(=O)Nc1sc2c(c1C#N)CCCCC2 | 12.2* | -0.1 | 7.2 | -0.9 | -3.3 | 1.7 | 1.7
CCNc1nc(NCC)nc(SCCOc2ccc(C)cc2)n1 | 9.6* | 0.1 | 1.9 | 0.5 | . | 1.4 | 4.6
CC(=O)c1cc2c(cc1NC(=O)c1ccc(Cl)cc1)OCCO2 | -2.2 | 0.0 | 17.5 | -0.6 | . | . | .
COc1ccc(CCC2(C)NC(=O)NC2=O)cc1 (stereo not drawn) | 8.1* | -0.1 | -1.2 | -0.1 | . | 1.3 | 1.7
O=[N+]([O-])c1ccccc1Nc1nc(-c2cccnc2)cs1 | 9.2* | -0.1 | 52.2* | 0.1 | . | 9.6* | 7.7*
COc1ccc(/C=N/Nc2ccccn2)cc1OC | 4.0 | 0.2 | 10.5 | -0.8 | -3.4 | . | .
COc1ccc(NC(=O)c2oc3ccccc3c2C)cn1 | 9.8* | 0.5 | 50.7* | -0.3 | -24.8 | 9.7* | 5.4*
O=c1cc(-c2ccc(F)cc2F)[nH]c2ccccc12 | . | -0.1 | 2.0 | . | . | . | .
CC(NC(=O)c1cc(COc2ccccc2)on1)c1nccs1 (stereo not drawn) | 10.2* | -0.1 | 23.0 | 1.1 | . | 7.1 | 15.1*
COc1ccc(-c2cc(-c3nnc4sc(-c5cccs5)nn34)[nH]n2)cc1 | 8.5* | . | . | . | . | 7.0 | 8.1*
O=C(NCC1OCCc2ccccc21)c1ccc(NC(=O)c2ccc(Cl)cc2Cl)cc1 (stereo not drawn) | 9.4* | -0.2 | 0.0 | -0.4 | . | -4.0 | 0.6
COC(=O)N1C[C@H](Oc2ncccn2)[C@H]2C[C@@H]1c1ccccc1O2 | -5.7 | . | . | . | . | . | .
Oc1ccc(-c2csc(Nc3ncccn3)n2)c(O)c1 | 9.4* | -0.2 | -9.4 | 0.2 | 1.9 | 11.4* | 10.3*
COCCn1c(-c2cccs2)nc2nc3ccccc3nc21 | 1.9 | 0.4 | 36.6 | 0.5 | 3.8 | . | .
COc1ccc(-c2cc(COc3ccccc3)on2)cc1 | 8.4* | -0.3 | -2.0 | -0.4 | -4.3 | 3.8 | 7.2*
Cc1cccc(/C=N/NC(=O)c2cccc(Cl)c2)n1 | 6.0 | 0.0 | -2.5 | -0.2 | . | . | .
CC(=O)c1ccc(OCCCC(=O)OCc2nnc(-c3ccc(Cl)cc3)o2)cc1 | 8.3* | 0.0 | 8.2 | -0.4 | . | 8.4* | 0.2
O=[N+]([O-])c1cc(C=NN2CCN(Cc3ccccc3Cl)CC2)ccc1Cl | 3.5 | . | . | . | . | . | .
O=C(NN1C(=O)/C(=C/C=C/c2ccccc2)SC1=S)c1ccncc1 | -2.4 | 0.1 | 1.3 | -0.6 | 14.9 | . | .
CCC(C)c1ccc(NC(=O)c2cccnc2)cc1 (stereo not drawn) | 9.8* | 1.3 | 37.5 | -0.9 | . | 8.2* | 12.4*
